# Assay results taken from PMC4856055 (Journal of medicinal chemistry, 2015).
# Where “and” joins values, the source holds several entries; their conditions need not be identical. Identical values can stand only once. Like-named read-outs stand apart in the source and are kept apart here.
# Columns and labels:
# [1] = system: PSMA+ PC3 PIP and PSMA– PC3 flu xenografts; assay type: in vivo, mice; conditions: for PIP:blood ratio / PIP:flu ratio / PIP:kidney ratio / PIP:muscle ratio / biodistribution, PC-3 PIP tumor / biodistribution, PC-3 flu tumor / biodistribution, bladder / biodistribution, blood / biodistribution, bone / biodistribution, fat / biodistribution, heart / biodistribution, kidney / biodistribution, large intestine / biodistribution, liver / biodistribution, lung / biodistribution, muscle / biodistribution, pancreas / biodistribution, small intestine / biodistribution, spleen / biodistribution, stomach: tumor bearing mice
# [2] = system: PSMA+ PC3 PIP and PSMA– PC3 flu tumor xenografts; assay: Small animal PET or PET/CT imaging of tumor bearing mice; assay type: in vivo
# PSMA = PSMA (Homo sapiens, UniProt Q04609); assay: PSMA inhibitory activity, fluorescence-based Amplex red glutamic acid; assay type: biochemical; conditions: for Ki: LNCaP cell lysates, 4 µM NAAG, Cheng-Prusoff conversion
# Method in brief: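 LNCaP cell lysate was incubated with the test compound and NAAG substrate for 120 min. Glutamate released by NAAG hydrolysis was detected by a further 60 min incubation with Amplex red glutamic acid working solution, then fluorescence was read at excitation 490 nm and emission 642 nm. IC50 was taken from semilog inhibition curves and converted to Ki by Cheng-Prusoff. Assays were run in triplicate.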
# Chain of PSMA (Q04609 whole entry): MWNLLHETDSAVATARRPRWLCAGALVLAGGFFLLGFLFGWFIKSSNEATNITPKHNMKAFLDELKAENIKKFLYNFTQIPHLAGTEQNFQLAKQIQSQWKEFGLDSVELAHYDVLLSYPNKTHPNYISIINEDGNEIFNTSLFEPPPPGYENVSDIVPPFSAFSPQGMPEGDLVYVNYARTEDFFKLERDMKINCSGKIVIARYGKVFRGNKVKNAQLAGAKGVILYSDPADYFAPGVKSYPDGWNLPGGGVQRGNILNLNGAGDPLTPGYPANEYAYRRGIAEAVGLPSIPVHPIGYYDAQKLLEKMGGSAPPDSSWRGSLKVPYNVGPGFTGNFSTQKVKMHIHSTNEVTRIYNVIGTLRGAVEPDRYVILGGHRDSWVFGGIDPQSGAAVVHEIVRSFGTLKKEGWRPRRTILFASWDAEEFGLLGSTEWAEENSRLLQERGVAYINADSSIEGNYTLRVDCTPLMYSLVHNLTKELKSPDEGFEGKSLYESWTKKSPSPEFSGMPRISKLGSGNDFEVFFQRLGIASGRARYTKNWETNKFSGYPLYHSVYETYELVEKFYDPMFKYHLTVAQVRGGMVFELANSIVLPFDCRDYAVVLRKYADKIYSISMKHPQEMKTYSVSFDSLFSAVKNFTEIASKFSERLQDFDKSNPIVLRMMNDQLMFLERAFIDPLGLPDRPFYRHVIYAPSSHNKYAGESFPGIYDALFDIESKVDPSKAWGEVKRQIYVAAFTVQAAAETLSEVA
smiles,measurement,setting,value
"O=C(O)CCC(OC(=O)NC(CCCCNC(=O)c1ccc(Br)cc1[18F])C(=O)O)C(=O)O (stereo not shown) [[^18F]23, 4-Bromo-2-[^18F]fluorobenzoyllysineoxypentanedioic acid (OPA) carbamate]",PIP:blood ratio,[1]; 0.5 h postinjection,13 and 13.5
same,PIP:flu ratio,[1]; 0.5 h postinjection,28.7
same,PIP:kidney ratio,[1]; 0.5 h postinjection,0.5
same,PIP:muscle ratio,[1]; 0.5 h postinjection,93 and 93.3
same,"biodistribution, PC-3 PIP tumor",[1]; 0.5 h postinjection,63 % ID/g and 63.4 ± 7.16 % ID/g
same,"biodistribution, PC-3 flu tumor",[1]; 0.5 h postinjection,2.21 ± 0.19 % ID/g
same,"biodistribution, bladder",[1]; 0.5 h postinjection,2.84 ± 0.65 % ID/g
same,"biodistribution, blood",[1]; 0.5 h postinjection,4.69 ± 0.33 % ID/g
same,"biodistribution, bone",[1]; 0.5 h postinjection,0.89 ± 0.14 % ID/g
same,"biodistribution, fat",[1]; 0.5 h postinjection,1.02 ± 0.12 % ID/g
same,"biodistribution, heart",[1]; 0.5 h postinjection,1.72 ± 0.31 % ID/g
same,"biodistribution, kidney",[1]; 0.5 h postinjection,135 ± 23.0 % ID/g
same,"biodistribution, large intestine",[1]; 0.5 h postinjection,1.35 ± 0.35 % ID/g
same,"biodistribution, liver",[1]; 0.5 h postinjection,15.5 ± 1.57 % ID/g
same,"biodistribution, lung",[1]; 0.5 h postinjection,4.59 ± 0.78 % ID/g
same,"biodistribution, muscle",[1]; 0.5 h postinjection,0.68 ± 0.07 % ID/g
same,"biodistribution, pancreas",[1]; 0.5 h postinjection,1.45 ± 0.15 % ID/g
same,"biodistribution, small intestine",[1]; 0.5 h postinjection,1.51 ± 0.71 % ID/g
same,"biodistribution, spleen",[1]; 0.5 h postinjection,19.9 ± 7.80 % ID/g
same,"biodistribution, stomach",[1]; 0.5 h postinjection,1.08 ± 0.07 % ID/g
same,PIP:blood ratio,[1]; 1 h postinjection,40 and 40.3
same,PIP:flu ratio,[1]; 1 h postinjection,69.4
same,PIP:kidney ratio,[1]; 1 h postinjection,0.5
same,PIP:muscle ratio,[1]; 1 h postinjection,208 and 208.1
same,"biodistribution, PC-3 PIP tumor",[1]; 1 h postinjection,64.5 ± 7.71 % ID/g
same,"biodistribution, PC-3 flu tumor",[1]; 1 h postinjection,0.93 ± 0.19 % ID/g
same,"biodistribution, bladder",[1]; 1 h postinjection,5.11 ± 3.57 % ID/g
same,"biodistribution, blood",[1]; 1 h postinjection,1.60 ± 1.17 % ID/g
same,"biodistribution, bone",[1]; 1 h postinjection,0.48 ± 0.17 % ID/g
same,"biodistribution, fat",[1]; 1 h postinjection,0.79 ± 0.74 % ID/g
same,"biodistribution, heart",[1]; 1 h postinjection,0.79 ± 0.14 % ID/g
same,"biodistribution, kidney",[1]; 1 h postinjection,139 ± 23.7 % ID/g
same,"biodistribution, large intestine",[1]; 1 h postinjection,0.71 ± 0.35 % ID/g
same,"biodistribution, liver",[1]; 1 h postinjection,11.9 ± 2.95 % ID/g
same,"biodistribution, lung",[1]; 1 h postinjection,2.62 ± 0.30 % ID/g
same,"biodistribution, muscle",[1]; 1 h postinjection,0.31 ± 0.05 % ID/g
same,"biodistribution, pancreas",[1]; 1 h postinjection,0.80 ± 0.21 % ID/g
same,"biodistribution, small intestine",[1]; 1 h postinjection,1.67 ± 0.70 % ID/g
same,"biodistribution, spleen",[1]; 1 h postinjection,9.62 ± 5.53 % ID/g
same,"biodistribution, stomach",[1]; 1 h postinjection,0.67 ± 0.18 % ID/g
same,PIP:blood ratio,[1]; 2 h postinjection,148 and 147.6
same,PIP:flu ratio,[1]; 2 h postinjection,233.4
same,PIP:kidney ratio,[1]; 2 h postinjection,0.7
same,PIP:muscle ratio,[1]; 2 h postinjection,643 and 643.1
same,"biodistribution, PC-3 PIP tumor",[1]; 2 h postinjection,90.0 ± 13.6 % ID/g
same,"biodistribution, PC-3 flu tumor",[1]; 2 h postinjection,0.39 ± 0.01 % ID/g
same,"biodistribution, bladder",[1]; 2 h postinjection,4.22 ± 1.58 % ID/g
same,"biodistribution, blood",[1]; 2 h postinjection,0.61 ± 0.41 % ID/g
same,"biodistribution, bone",[1]; 2 h postinjection,0.20 ± 0.03 % ID/g
same,"biodistribution, fat",[1]; 2 h postinjection,0.88 ± 0.80 % ID/g
same,"biodistribution, heart",[1]; 2 h postinjection,0.35 ± 0.07 % ID/g
same,"biodistribution, kidney",[1]; 2 h postinjection,127 ± 37.1 % ID/g
same,"biodistribution, large intestine",[1]; 2 h postinjection,0.51 ± 0.30 % ID/g
same,"biodistribution, liver",[1]; 2 h postinjection,6.42 ± 1.06 % ID/g
same,"biodistribution, lung",[1]; 2 h postinjection,1.21 ± 0.14 % ID/g
same,"biodistribution, muscle",[1]; 2 h postinjection,0.14 ± 0.02 % ID/g
same,"biodistribution, pancreas",[1]; 2 h postinjection,0.37 ± 0.07 % ID/g
same,"biodistribution, small intestine",[1]; 2 h postinjection,0.52 ± 0.17 % ID/g
same,"biodistribution, spleen",[1]; 2 h postinjection,5.69 ± 2.14 % ID/g
same,"biodistribution, stomach",[1]; 2 h postinjection,0.67 ± 0.72 % ID/g
same,PIP:blood ratio,[1]; 4 h postinjection,240 and 240.1
same,PIP:flu ratio,[1]; 4 h postinjection,461.5
same,PIP:kidney ratio,[1]; 4 h postinjection,1.4
same,PIP:muscle ratio,[1]; 4 h postinjection,792 and 791.9
same,"biodistribution, PC-3 PIP tumor",[1]; 4 h postinjection,74 % ID/g and 74.4 ± 9.19 % ID/g
same,"biodistribution, PC-3 flu tumor",[1]; 4 h postinjection,0.16 ± 0.03 % ID/g
same,"biodistribution, bladder",[1]; 4 h postinjection,3.30 ± 3.03 % ID/g
same,"biodistribution, blood",[1]; 4 h postinjection,0.31 ± 0.09 % ID/g
same,"biodistribution, bone",[1]; 4 h postinjection,0.09 ± 0.05 % ID/g
same,"biodistribution, fat",[1]; 4 h postinjection,0.53 ± 0.27 % ID/g
same,"biodistribution, heart",[1]; 4 h postinjection,0.14 ± 0.08 % ID/g
same,"biodistribution, kidney",[1]; 4 h postinjection,54.5 ± 22.2 % ID/g
same,"biodistribution, large intestine",[1]; 4 h postinjection,0.81 ± 0.15 % ID/g
same,"biodistribution, liver",[1]; 4 h postinjection,2.95 ± 1.97 % ID/g
same,"biodistribution, lung",[1]; 4 h postinjection,0.58 ± 0.32 % ID/g
same,"biodistribution, muscle",[1]; 4 h postinjection,0.09 ± 0.07 % ID/g
same,"biodistribution, pancreas",[1]; 4 h postinjection,0.13 ± 0.03 % ID/g
same,"biodistribution, small intestine",[1]; 4 h postinjection,0.23 ± 0.05 % ID/g
same,"biodistribution, spleen",[1]; 4 h postinjection,1.68 ± 1.03 % ID/g
same,"biodistribution, stomach",[1]; 4 h postinjection,0.12 ± 0.07 % ID/g
same,tumor/kidney ratio,[1]; at 2–4 h,approximately 1
same,PSMA– PC3 flu tumor uptake,"[1]; mouse, in vivo",no specific uptake
same,defluorination in vivo (from bone uptake),"[1]; mouse, in vivo",lack of significant defluorination in vivo
same,PSMA+ PC3 PIP tumor uptake on small animal PET imaging,[2]; male SCID mice with PSMA+ PC3 PIP and PSMA– PC3 flu xenografts,Intense and selective radiotracer uptake
same,uptake in salivary glands on imaging,"[2]; mouse, in vivo",Neither [^18F]23 nor [^18F]24 demonstrated any uptake in salivary glands
"O=C(O)CC[C@H](NC(=O)O[C@@H](CCCCNC(=O)c1ccc(F)cc1)C(=O)O)C(=O)O [compound 12, (S)-2-(((((S)-1-Carboxy-5-(4-fluorobenzamido)pentyl)oxy)-carbonyl)amino)pentanedioic Acid]",reduction in binding affinity compared to 9,PSMA,more than 150 fold
"O=C(O)CC[C@H](OC(=O)N[C@@H](CCCCNC(=O)c1ccc(F)cc1)C(=O)O)C(=O)O [compound 13, (S)-2-((((S)-1-Carboxy-5-(4-fluorobenzamido)pentyl)-carbamoyl)oxy)pentanedioic Acid]",reduction in binding affinity compared to 9,PSMA,30 fold
same,Ki,PSMA; Ki,9.2 nM
"O=C(O)CC[C@H](OC(=O)N[C@@H](CCCCNC(=O)c1ccc(Br)cc1F)C(=O)O)C(=O)O [compound 23, (S)-2-((((S)-5-(4-Bromo-2-fluorobenzamido)-1-carboxypentyl)carbamoyl)oxy)pentanedioic Acid]",decrease in potency compared with the corresponding ureas 26 and 27,PSMA,< 10 fold
same,Ki,PSMA; Ki,0.11 nM
O=C(O)CC[C@H](OC(=O)N[C@@H](CCCCNC(=O)c1ccc(I)cc1F)C(=O)O)C(=O)O [compound 24],decrease in potency compared with the corresponding ureas 26 and 27,PSMA,< 10 fold
same,Ki,PSMA,0.21 nM
"O=C(O)CC[C@H](NC(=O)N[C@@H](CCCCNC(=O)c1ccc(Br)cc1F)C(=O)O)C(=O)O [compound 26, (S)-2-(3-((S)-5-(4-Bromo-2-fluorobenzamido)-1-carboxypentyl)ureido)pentanedioic Acid]",Ki,PSMA; Ki,0.036 nM and 0.04 nM
"O=C(O)CC[C@H](NC(=O)N[C@@H](CCCCNC(=O)c1ccc(I)cc1F)C(=O)O)C(=O)O [compound 27, (S)-2-(3-((S)-5-(4-Iodo-2-fluorobenzamido)-1-carboxypentyl)ureido)pentanedioic Acid]",Ki,PSMA; Ki,0.023 nM and 0.02 nM
